Results gathered from unrelated publications.
Cell line: DU-145
Read-out: cell growth or viability

SMILES | method | time | IC50 [µM]
COc1cc(C(=O)c2csc(-c3ccccc3)n2)cc(OC)c1OC | SRB | 96 h | 0.071
CC(C)C[C@H](NC(=O)[C@H](Cc1ccccc1)NC(=O)c1cnccn1)B(O)O | ATP luminescence | – | 0.017
Cc1ccc(S(=O)(=O)OCC(=O)Nc2ccc(C(=O)O)c(O)c2)cc1 | – | – | 75
Cc1cccc2c(C(c3ccc(/C=C/C(=O)O)s3)c3c[nH]c4c(C)cccc34)c[nH]c12 | MTT | 48 h | 64
C[C@@H]1C[C@H](c2ccccc2)c2c(cc3ccccn23)C(=O)O1 (racemic) | resazurin | 72 h | > 100
O=C(O)c1ccc(C(c2c[nH]c3ccccc23)c2c[nH]c3ccccc23)cc1 | MTT | 48 h | > 100
COc1cccc2c1C(=O)c1c(O)c3c(c(O)c1C2=O)C[C@@](O)(C(=O)CO)C[C@@H]3O[C@H]1C[C@H](N)[C@H](O)[C@H](C)O1 | resazurin | 72 h | 0.095
Cn1cc(C(c2ccc(C(=O)O)cc2)c2cn(C)c3ccccc23)c2ccccc21 | MTT | 48 h | > 100
C[C@H]1[C@@H](O)O[C@@H]2O[C@@]3(C)CC[C@H]4[C@H](C)CC[C@@H]1[C@@]24OO3 | CCK-8 | 48 h | > 50
C[C@@H]1C[C@H](c2cccc(Cl)c2)c2c(cc3ccccn23)C(=O)O1 (racemic) | resazurin | 72 h | 54.7
COc1cc(C2Oc3cc([C@H]4Oc5cc(O)cc(O)c5C(=O)[C@@H]4O)ccc3OC2CO)ccc1O (stereo partly shown) | CCK-8 | 72 h | 21.9
COC1=CC(=O)N(C(=O)[C@@H](CCC(Cl)(Cl)Cl)NC(=O)C(C)(C)C)[C@@H]1CCC(Cl)Cl | resazurin | 72 h | > 35
COc1cc([C@H]2C[C@@H](C)OC(=O)c3cc4ccccn4c32)cc(OC)c1OC (racemic) | resazurin | 72 h | 36.9
CC(C)C(=O)Nc1ccc([N+](=O)[O-])c(C(F)(F)F)c1 | CCK-8 | 48 h | > 50
Cc1cc(=O)[nH]c(=O)n1Cc1cn(-c2c3ccccc3nc3ccccc23)nn1 | MTT | – | 26.1
Cc1ccc2[nH]cc(C(c3ccc(/C=C/C(=O)O)s3)c3c[nH]c4ccc(C)cc34)c2c1 | MTT | 48 h | > 100
COc1cc(OC)cc([C@H]2C[C@@H](C)OC(=O)c3cc4ccccn4c32)c1 (racemic) | resazurin | 72 h | 52.4
Cc1ccccc1-c1ccc(Cn2cccc(O)c2=S)cc1 | MTS | – | 13.6
C[C@@H]1C[C@H](c2ccc(Br)cc2)c2c(cc3ccccn23)C(=O)O1 (racemic) | resazurin | 72 h | 34.4
Cc1ccc2c(c1)c(C(c1ccc(/C=C/C(=O)O)s1)c1cn(C(C)C)c3ccc(C)cc13)cn2C(C)C | MTT | 48 h | > 100
C[C@@H]1C[C@H](c2cccc(F)c2)c2c(cc3ccccn23)C(=O)O1 (racemic) | resazurin | 72 h | > 100
Oc1ccc(C(c2c[nH]c3ccccc23)c2c[nH]c3ccccc23)cc1 | MTT | 48 h | 48
